From paper PMC11482445 (Journal of neurochemistry, 2024)
Like-named read-outs stand apart in the source and are kept apart here.

Columns and labels:
[1] = not told; cited from earlier work
CYP2E1 [2] = conditions: in vitro competition assay; cited from earlier work
[3] = humans, 24h after oral administration of ^14C-labeled 4AP; cited from earlier work
CYP2E1 [4] = conditions: humans, DSF treatment; cited from earlier work
[5] = type: in vivo, mice
[6] = type: in vivo, mice; remark: listed apart in the source
Procedure, shortened: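 Mice (isoflurane-anesthetized or awake) given IV tracer (>99% radiochemical purity, in 95% 20 mM sodium phosphate pH 8.0/5% EtOH); euthanized 35 min later. Brain homogenized in 0.4 N HClO4 (~1:2 w/v) by 30 s ultrasonication at 4 °C, spun 21,000 RCF, 8 °C, 7 min. Plasma and pH-neutralized supernatant passed through 10K filter, then radio-HPLC on C18 with 10 mM NH4HCO3 pH 8.0/MeCN (96:4). Samples kept on ice. Percent parent fraction reported.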

[7] = cited from earlier work
[8] = cited from earlier work; remark: listed apart in the source

SMILES: Nc1cc[n+]([O-])cc1F [3F4AP N-oxide]
- permeability across an artificial brain membrane [1]: low permeability

SMILES: Nc1ccncc1F [3F4AP, 3-fluoro-4-aminopyrdine]
- affinity of CYP2E1 relative to the affinity for 4AP (CYP2E1 [2]): 50 times

SMILES: Nc1ccncc1 [4AP, 4-aminopyridine]
- radioactive species recovered in urine corresponding to the unchanged drug [3]: ~ 90%

SMILES: Nc1c(O)cncc1F [5-hydroxy-3F4AP]
- permeability across an artificial brain membrane [1]: low permeability

SMILES: CCN(CC)C(=S)SSC(=S)N(CC)CC [DSF, disulfiram]
- prevention of clinical isoflurane metabolism (CYP2E1 [4]): 80–90%

SMILES: Nc1ccncc1[18F] [[^18F]3F4AP, 3-[^18F]fluoro-4-aminopyridine]
- SUV35 min-br (awk mice) ([5]; brain, 35 min post-injection, IV, awake mice, n = 20, mean ± SEM): 0.28 ± 0.04
- WB and brain SUV values, awake vs anesthetized mice ([5]; euthanized at 60 sec (1 min) post-tracer injection, Fig. S1): no significant differences
- SUV35 min-WB (awk mice) ([5]; whole blood, 35 min post-injection, IV, awake mice, mean ± SEM): 0.51 ± 0.05
- SUV35 min-WB (iso mice) ([5]; whole blood, 35 min post-injection, IV, isoflurane-anesthetized mice, mean ± SEM): 0.66 ± 0.08
- percent parent fraction in brain (%PFawk-br) ([6]; brain, awake mice, 35 min post-tracer, n = 8, mean ± SEM): 80.3 ± 2.7%
- proportion of radiometabolites in the brain, anesthetized mice ([6]; brain, isoflurane-anesthetized mice, 35 min): 1.6%
- percent parent fraction in brain (%PFiso-br) ([6]; brain, isoflurane-anesthetized mice, 35 min post-tracer, n = 5, mean ± SEM): 98.4 ± 0.2%
- concentration of metabolites in plasma, awake mice ([6]; plasma, awake mice, 35 min): 82.3%
- percent parent fraction in plasma (%PFawk-pl) ([6]; plasma, awake mice, 35 min post-tracer, n = 11, mean ± SEM): 17.7 ± 1.7%
- concentration of metabolites in plasma, anesthetized mice ([6]; plasma, isoflurane-anesthetized mice, 35 min): 25.2%
- percent parent fraction in plasma (%PFiso-pl) ([6]; plasma, isoflurane-anesthetized mice, 35 min post-tracer, n = 10, mean ± SEM): 74.8 ± 1.6%
- brain uptake SUV at 4 min ([7]; NHPs, brain, 4 min): > 3
- parent fraction (metabolic stability) ([7]; NHPs, up to 2h post-injection): > 90%
- brain SUV 90 min post-injection ([7]; anesthetized NHPs, brain TAC, Fig. 3A): ~ 1.50
- SUV90 min-WB (NHP) ([7]; anesthetized NHPs, whole blood, 90 min): 0.946
- brain SUV 90 min post-injection ([8]; awake humans, brain TAC, Fig. 3A): 0.54
- SUV90 min-WB (human) ([8]; awake humans, whole blood, 90 min): 0.87
- parent remaining in blood ([8]; humans, 1h post-injection): less than 50%
